Results taken from ChEMBL document CHEMBL5154815, “A Series of Substituted Bis-Aminotriazines Are Activators of the Natriuretic Peptide Receptor C” (J Med Chem, 2022).
The source made the active and inactive calls. The rule behind the calls is not given here.

Columns and labels:
[1] = biological target: T1, Atrial natriuretic peptide receptor 2 (Homo sapiens) (UniProt P20594); experiment: Agonist activity at NPRB in human HeLa cells assessed as increased cGMP formation at 1 uM incubated for 30 mins in presence of IBMX by ELISA; type: cell-based; conditions: filed as agonist
T1 sequence (whole entry): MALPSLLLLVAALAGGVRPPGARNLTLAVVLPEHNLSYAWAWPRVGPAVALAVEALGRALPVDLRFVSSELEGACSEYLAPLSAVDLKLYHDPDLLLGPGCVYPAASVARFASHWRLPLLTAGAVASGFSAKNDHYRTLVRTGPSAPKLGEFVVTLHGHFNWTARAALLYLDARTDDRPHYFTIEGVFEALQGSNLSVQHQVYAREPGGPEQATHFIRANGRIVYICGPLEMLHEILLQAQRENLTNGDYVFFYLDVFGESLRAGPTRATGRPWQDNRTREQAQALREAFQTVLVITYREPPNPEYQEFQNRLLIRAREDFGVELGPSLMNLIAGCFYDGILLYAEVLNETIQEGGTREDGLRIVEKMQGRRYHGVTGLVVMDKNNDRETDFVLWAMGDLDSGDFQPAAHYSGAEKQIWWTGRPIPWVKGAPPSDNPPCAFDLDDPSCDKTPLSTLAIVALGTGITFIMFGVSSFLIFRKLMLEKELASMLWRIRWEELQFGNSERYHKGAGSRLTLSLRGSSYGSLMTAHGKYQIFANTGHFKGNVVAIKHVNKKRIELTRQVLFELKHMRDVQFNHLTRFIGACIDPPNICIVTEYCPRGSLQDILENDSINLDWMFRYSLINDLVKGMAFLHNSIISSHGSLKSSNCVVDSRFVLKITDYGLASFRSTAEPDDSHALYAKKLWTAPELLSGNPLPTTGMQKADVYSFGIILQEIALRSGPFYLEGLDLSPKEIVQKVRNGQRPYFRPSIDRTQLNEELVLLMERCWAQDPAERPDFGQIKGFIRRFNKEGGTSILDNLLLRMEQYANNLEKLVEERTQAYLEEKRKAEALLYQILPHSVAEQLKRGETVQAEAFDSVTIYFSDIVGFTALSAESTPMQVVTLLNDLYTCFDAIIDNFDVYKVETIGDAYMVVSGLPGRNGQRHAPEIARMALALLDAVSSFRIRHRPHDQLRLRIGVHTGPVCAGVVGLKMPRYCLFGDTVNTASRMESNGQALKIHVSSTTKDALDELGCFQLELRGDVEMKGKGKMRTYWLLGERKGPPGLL
Method in brief: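 HeLa cells grown in high-glucose DMEM with 10% heat-inactivated bovine serum, penicillin and streptomycin at 5% CO2. Medium was changed on the assay day, then cells equilibrated 4 h. ANP, CNP and cANF4–23 (1 μM) or test compounds (10 μM) were added with IBMX (1 mM) for 30 min. Lysis used 1% Triton-X/0.1 M HCl. Supernatant cGMP was read by ELISA and normalized to BCA protein; points are independent biological replicates.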

[2] = Stability in Sprague-Dawley rat hepatocytes assessed as clearance per […] at 1 uM after 20 mins by LC-MS/MS analysis; type: ADME, cell-based, Hepatocyte
[3] = Solubility of compound in PBS at 10 mM after 3 hrs by UV analysis; conditions: buffer, 10000 µM
[4] = biological target: T2, Atrial natriuretic peptide receptor 3 (Rattus norvegicus, UniProt P41740); experiment: Agonist activity at NPRC in rat small mesenteric arteries assessed as vasorelaxation by Organ bath assay; type: tissue-based, Artery
T2 sequence (P41740 whole entry): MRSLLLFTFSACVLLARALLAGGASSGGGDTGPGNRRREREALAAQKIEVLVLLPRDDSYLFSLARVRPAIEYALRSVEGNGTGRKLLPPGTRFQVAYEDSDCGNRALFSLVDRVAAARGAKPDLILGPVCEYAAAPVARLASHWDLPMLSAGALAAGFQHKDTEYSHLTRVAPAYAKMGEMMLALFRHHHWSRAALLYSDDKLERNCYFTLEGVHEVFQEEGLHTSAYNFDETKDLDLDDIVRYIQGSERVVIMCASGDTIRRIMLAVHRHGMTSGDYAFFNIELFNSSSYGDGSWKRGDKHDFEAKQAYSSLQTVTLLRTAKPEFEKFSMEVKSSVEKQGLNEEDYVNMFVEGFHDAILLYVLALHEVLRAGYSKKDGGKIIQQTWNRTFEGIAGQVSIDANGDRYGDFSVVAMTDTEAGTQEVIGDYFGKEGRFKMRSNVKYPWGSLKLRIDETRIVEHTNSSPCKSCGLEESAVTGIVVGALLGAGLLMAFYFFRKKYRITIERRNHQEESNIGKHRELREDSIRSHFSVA

[5] = biological target: T2, Atrial natriuretic peptide receptor 3; experiment: Agonist activity at NPRC in rat aorta assessed as vasorelaxation by Organ bath assay; type: tissue-based
[6] = Permeability of the compound in PBS at pH 7.4 incubated for 5 hrs by LC/MS based PAMPA assay; conditions: pH 7.4, 5 h
[7] = biological target: Cytochrome P450 2C9 (Homo sapiens, UniProt P11712); experiment: Inhibition of CYP2C9 in human liver microsomes using diclofenac as substrate preincubated for 10 mins followed by NADPH addition and measured after 10 mins by LC/MS/MS analysis
Cytochrome P450 2C9, sequence (P11712 whole entry): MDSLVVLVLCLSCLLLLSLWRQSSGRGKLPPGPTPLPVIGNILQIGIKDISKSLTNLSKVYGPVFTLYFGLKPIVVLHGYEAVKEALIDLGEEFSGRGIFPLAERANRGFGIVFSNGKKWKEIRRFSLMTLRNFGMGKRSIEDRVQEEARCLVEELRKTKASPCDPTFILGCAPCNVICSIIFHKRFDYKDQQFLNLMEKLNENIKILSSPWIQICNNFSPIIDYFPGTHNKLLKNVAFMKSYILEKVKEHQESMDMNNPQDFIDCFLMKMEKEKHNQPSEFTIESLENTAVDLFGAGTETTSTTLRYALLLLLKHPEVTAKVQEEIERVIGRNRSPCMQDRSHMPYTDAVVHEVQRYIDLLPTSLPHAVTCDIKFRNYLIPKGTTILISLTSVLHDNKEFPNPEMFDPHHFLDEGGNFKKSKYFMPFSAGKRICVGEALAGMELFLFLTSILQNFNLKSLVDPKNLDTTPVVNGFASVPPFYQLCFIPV

[8] = Stability of compound in pooled human plasma assessed as half life measured upto 120 mins by LC/MS/MS analysis; conditions: 2 h
[9] = Protein binding in human plasma by equilibrium dialysis assay
[10] = biological target: Cytochrome P450 2C19 (Homo sapiens, UniProt P33261); experiment: Inhibition of CYP2C19 in human liver microsomes using S-mephenytoin as substrate preincubated for 10 mins followed by NADPH addition and measured after 20 mins by LC/MS/MS analysis
Cytochrome P450 2C19, sequence (P33261 whole entry): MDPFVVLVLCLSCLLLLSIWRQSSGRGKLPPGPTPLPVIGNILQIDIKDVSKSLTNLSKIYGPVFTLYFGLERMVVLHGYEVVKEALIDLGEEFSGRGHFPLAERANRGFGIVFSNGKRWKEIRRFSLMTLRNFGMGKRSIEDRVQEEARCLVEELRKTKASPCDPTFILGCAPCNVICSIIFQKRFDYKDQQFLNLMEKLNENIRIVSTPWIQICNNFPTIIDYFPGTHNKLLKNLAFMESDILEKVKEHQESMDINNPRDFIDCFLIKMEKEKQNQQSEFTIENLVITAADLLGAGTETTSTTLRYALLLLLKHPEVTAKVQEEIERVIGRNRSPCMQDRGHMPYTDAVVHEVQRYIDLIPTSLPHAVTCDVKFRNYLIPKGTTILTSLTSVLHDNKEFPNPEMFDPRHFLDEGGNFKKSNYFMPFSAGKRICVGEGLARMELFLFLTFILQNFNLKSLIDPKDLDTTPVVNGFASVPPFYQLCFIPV

[11] = biological target: T3, Cytochrome P450 1A2 (Homo sapiens, UniProt P05177); experiment: Inhibition of CYP1A2 in human liver microsomes using phenacetin as substrate preincubated for 10 mins followed by NADPH addition and measured after 10 mins by LC/MS/MS analysis
T3 sequence (P05177 whole entry): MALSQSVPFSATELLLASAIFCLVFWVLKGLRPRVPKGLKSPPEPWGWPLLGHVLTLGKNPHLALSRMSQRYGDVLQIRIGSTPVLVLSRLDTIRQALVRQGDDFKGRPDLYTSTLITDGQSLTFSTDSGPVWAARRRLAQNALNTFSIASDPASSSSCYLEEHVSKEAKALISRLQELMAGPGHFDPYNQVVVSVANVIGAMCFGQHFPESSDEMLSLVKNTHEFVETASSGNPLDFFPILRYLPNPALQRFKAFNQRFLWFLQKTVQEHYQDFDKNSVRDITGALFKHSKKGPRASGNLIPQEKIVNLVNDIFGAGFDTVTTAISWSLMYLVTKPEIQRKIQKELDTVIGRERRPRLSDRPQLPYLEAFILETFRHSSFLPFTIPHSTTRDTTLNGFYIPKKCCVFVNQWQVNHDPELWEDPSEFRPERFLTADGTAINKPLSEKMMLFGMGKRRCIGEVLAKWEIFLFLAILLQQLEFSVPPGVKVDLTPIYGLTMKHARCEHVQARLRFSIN

[12] = biological target: T4, Cytochrome P450 2C8 (Homo sapiens, UniProt P10632); experiment: Inhibition of CYP2C8 in human liver microsomes using amodiaquine as a substrate preincubated for 10 mins followed by NADPH addition and measured after 10 mins by LC/MS/MS analysis
T4 sequence (P10632 whole entry): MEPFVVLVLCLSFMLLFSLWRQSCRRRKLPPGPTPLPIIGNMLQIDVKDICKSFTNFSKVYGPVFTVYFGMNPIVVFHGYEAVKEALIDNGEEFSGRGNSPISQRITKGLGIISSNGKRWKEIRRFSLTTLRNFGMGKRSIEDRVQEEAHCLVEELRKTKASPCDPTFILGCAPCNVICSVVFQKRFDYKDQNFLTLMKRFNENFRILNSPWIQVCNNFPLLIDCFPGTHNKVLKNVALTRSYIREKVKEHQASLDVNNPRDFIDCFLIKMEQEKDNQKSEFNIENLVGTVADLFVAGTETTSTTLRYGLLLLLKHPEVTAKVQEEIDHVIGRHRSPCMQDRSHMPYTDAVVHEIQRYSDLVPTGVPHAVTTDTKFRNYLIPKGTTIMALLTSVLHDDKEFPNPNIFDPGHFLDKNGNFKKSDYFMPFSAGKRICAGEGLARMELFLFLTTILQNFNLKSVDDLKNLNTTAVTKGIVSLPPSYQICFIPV

[13] = biological target: T5, Cytochrome P450 3A4 (Homo sapiens, UniProt P08684); experiment: Inhibition of CYP3A4 in human liver microsomes using midazolam as a substrate preincubated for 10 mins followed by NADPH addition and measured after 20 mins by LC/MS/MS analysis
T5 sequence (P08684 whole entry): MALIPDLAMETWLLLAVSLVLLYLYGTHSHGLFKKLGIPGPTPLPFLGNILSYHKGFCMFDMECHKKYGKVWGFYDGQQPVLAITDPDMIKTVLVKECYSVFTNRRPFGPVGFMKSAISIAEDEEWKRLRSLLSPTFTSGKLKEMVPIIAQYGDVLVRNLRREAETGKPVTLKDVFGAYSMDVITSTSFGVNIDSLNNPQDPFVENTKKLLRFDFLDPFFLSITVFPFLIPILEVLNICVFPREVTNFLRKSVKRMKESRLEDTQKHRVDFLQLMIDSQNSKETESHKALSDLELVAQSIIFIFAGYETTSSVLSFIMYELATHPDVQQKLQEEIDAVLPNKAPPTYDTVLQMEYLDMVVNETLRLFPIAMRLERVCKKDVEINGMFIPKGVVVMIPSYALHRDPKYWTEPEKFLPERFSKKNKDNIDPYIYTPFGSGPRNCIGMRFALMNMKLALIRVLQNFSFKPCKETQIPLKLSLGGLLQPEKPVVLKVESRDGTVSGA

[14] = biological target: T5, Cytochrome P450 3A4; experiment: Inhibition of CYP3A4 in human liver microsomes using testosterone as a substrate preincubated for 10 mins followed by NADPH addition and measured after 10 mins by LC/MS/MS analysis
[15] = biological target: T6, Atrial natriuretic peptide receptor 3 (Homo sapiens, UniProt P17342); experiment: Binding affinity to CM5 sensor chip immobilized human NPR-C (27 to 541 residues) assessed as dissociation constant by surface plasmon resonance analysis
T6 sequence (P17342 whole entry): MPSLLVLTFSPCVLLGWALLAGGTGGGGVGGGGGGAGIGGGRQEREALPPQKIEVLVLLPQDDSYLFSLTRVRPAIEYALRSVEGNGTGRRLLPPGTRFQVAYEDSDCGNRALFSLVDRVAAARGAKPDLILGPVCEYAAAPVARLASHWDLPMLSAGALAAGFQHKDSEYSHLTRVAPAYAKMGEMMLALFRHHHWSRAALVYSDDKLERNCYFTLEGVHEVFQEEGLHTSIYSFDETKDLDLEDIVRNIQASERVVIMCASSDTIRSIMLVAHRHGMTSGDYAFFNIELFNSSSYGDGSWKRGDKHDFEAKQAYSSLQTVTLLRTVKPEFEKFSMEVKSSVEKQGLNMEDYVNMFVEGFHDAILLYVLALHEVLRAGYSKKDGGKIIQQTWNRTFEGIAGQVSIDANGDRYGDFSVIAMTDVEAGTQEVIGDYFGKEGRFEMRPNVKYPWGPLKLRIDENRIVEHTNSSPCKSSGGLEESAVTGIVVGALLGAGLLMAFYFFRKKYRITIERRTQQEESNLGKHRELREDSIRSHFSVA

[16] = rat, hepatocytes, 20 min, 1 µM

CC[C@H](C)[C@@H]1NC(=O)[C@H](CCCNC(=N)N)NC(=O)[C@H](CC(=O)O)NC(=O)[C@H](CCSC)NC(=O)[C@H](CCCNC(=N)N)NC(=O)CNC(=O)CNC(=O)[C@H](Cc2ccccc2)NC(=O)[C@@H](NC(=O)[C@H](CO)NC(=O)[C@H](CO)NC(=O)[C@H](CCCNC(=N)N)NC(=O)[C@H](CCCNC(=N)N)NC(=O)[C@H](CC(C)C)NC(=O)[C@@H](N)CO)CSSC[C@@H](C(=O)N[C@@H](CC(N)=O)C(=O)N[C@@H](CO)C(=O)N[C@@H](Cc2ccccc2)C(=O)N[C@@H](CCCNC(=N)N)C(=O)N[C@@H](Cc2ccc(O)cc2)C(=O)O)NC(=O)CNC(=O)[C@H](CC(C)C)NC(=O)CNC(=O)[C@H](CO)NC(=O)[C@H](CCC(N)=O)NC(=O)[C@H](C)NC(=O)CNC1=O
Activity [1]: Active

CC(=O)Nc1ccc(Nc2ncnc(N[C@@H](CC(C)C)C(=O)O)n2)cc1
CLH [2]: < 6.4 µL/min | solubility [3]: > 71.68 mg/mL | EC50 [4]: 22.2 µM | EC50 [5]: 6.2 µM | Papp [6]: < 0.001 10^-6 cm/s | IC50 [7]: > 50 µM | t1/2 [8]: > 1 h | PPB [9]: 85.4% | IC50 [10]: > 50 µM | IC50 [11]: > 50 µM | IC50 [12]: > 50 µM | IC50 [13]: > 50 µM | IC50 [14]: > 50 µM | Kd [15]: 220 µM | t1/2 [16]: 3.613 h
